Test results reported in ChEMBL document CHEMBL4673335, “Store-Operated Calcium Entry as a Therapeutic Target in Acute Pancreatitis: Discovery and Development of Drug-Like SOCE Inhibitors” (J Med Chem, 2020).
pIC50: −log10 of the molar value. Blank lines part the entries; values can stand above or below the molecule they belong to. Activity calls are given as the source filed them. The calls are words filed in the database; no cut-off is given here.

How the values were obtained:
[1] = molecular target: T1, ORAI1/STIM1 (Homo sapiens) (UniProt Q96D31+Q13586); experiment: Inhibition of STIM1/Orai1 (unknown origin) expressed in HEK293 cells assessed as reduction in tBHQ-induced calcium response at 10 uM relative to control; type: cell-based
Method in brief: (§1)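 HEK cells, calcium imaging by fluorescence microscopy. Ca2+ added after 600 s and intracellular levels recorded. Traces averaged over 200 cells, then scored as AUC, peak amplitude and slope of the Ca2+ rise versus untreated control. Compound working solutions diluted from a 50 mM DMSO stock to 0.1% DMSO in physiologic buffer.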

[2] = molecular target: T1, ORAI1/STIM1 (Homo sapiens); experiment: Inhibition of STIM1/Orai1 (unknown origin) expressed in HEK293 cells assessed as reduction in tBHQ-induced calcium response by measuring decrease in peak amplitude of calcium entry at 10 uM relative to control; type: cell-based; method in brief: as §1
[3] = molecular target: T1, ORAI1/STIM1 (Homo sapiens); experiment: Inhibition of STIM1/Orai1 (unknown origin) expressed in HEK293 cells assessed as reduction in tBHQ-induced calcium response by measuring decrease in calcium entry AUC at 10 uM relative to control; type: cell-based; method in brief: as §1
[4] = molecular target: T1, ORAI1/STIM1 (Homo sapiens); experiment: Inhibition of STIM1/Orai1 (unknown origin) expressed in HEK293 cells assessed as reduction in tBHQ-induced calcium response by measuring decrease in slope of calcium entry at 10 uM relative to control; type: cell-based; method in brief: as §1
ORAI1/STIM1 = ORAI1/STIM1 (Homo sapiens, UniProt Q13586+Q96D31); experiment: Inhibition of STIM1/Orai1 (unknown origin) expressed in HEK293 cells assessed as reduction in tBHQ-induced calcium response; type: cell-based
[5] = Metabolic stability in mouse liver microsomes assessed as compound remaining after 1 hr; type: ADME, Microsome; conditions: read-out: Stabilty
Method in brief: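 Pooled male CD-1 mouse liver microsomes (20 mg/mL protein stock), NADPH-activated. Substrate at 5 μM. Residual parent measured after 1 h incubation.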

[6] = Thermodynamic aqueous solubility; type: physicochemical; conditions: read-out: Therm_solubility
Method in brief: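 About 3 mg compound in 3 mL deionized water, vortexed, sonicated 5 min, then shaken overnight at 25 °C. Filtered through a 0.22 μm membrane, DMSO added, diluted about 1:10 in water. Quantified by LC–UV against DMSO standard solutions.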

Mus musculus [7] = experiment: Anti pancreatitis activity in C57BL/6 mouse model of cerulein-induced acute pancreatitis assessed as reduction of inflammation and edema at 10 mg/kg, ip administered 30 and 150 mins after the first cerulein injection measured 5 hrs after first cerulein injection by H and E staining based assay; type: functional, organism-based
Method in brief: (§2)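 Acute pancreatitis induced in mice by i.p. cerulein injections. Test agent given i.p. at 10 mg/kg, 30 and 150 min after the first cerulein injection. Pancreas collected 5 h after the first cerulein injection, H&E stained and scored histologically for inflammation and edema.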

Mus musculus [8] = experiment: Anti pancreatitis activity in C57BL/6 mouse model of cerulein-induced acute pancreatitis assessed as amelioration of histological scores at 10 mg/kg, ip administered 30 and 150 mins after the first cerulein injection measured 5 hrs after first cerulein injection by H and E staining based assay; type: functional, organism-based; method in brief: as §2
HEK293 [9] = experiment: Cytotoxicity in HEK293 cells assessed as cell viability at 50 uM after 72 hrs in presence of excess uridine by MTT assay; type: cell-based; conditions: human, hek293, 72 h
Method in brief: (§3)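 MTT viability in HEK cells after 72 h treatment at 50 μM, with or without 100 μM uridine. MTT at 0.25 mg/mL final for 60 min at 37 °C, solubilized in isopropyl alcohol/HCl (1 M), absorbance read at 570 nm. Mean ± SEM, Student t-test against control.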

HEK293 [10] = experiment: Cytotoxicity in HEK293 cells assessed as cell viability at 10 uM after 24 hrs by MTT assay; type: cell-based; conditions: human, hek293, 24 h
Method in brief: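 MTT viability assay. HEK cells seeded at 20,000 per well, treated 24 h after plating for a further 24 h. MTT at 0.25 mg/mL final for 60 min at 37 °C. Crystals dissolved in isopropyl alcohol/HCl (1 M), absorbance read at 570 nm. Compounds diluted to 0.1% DMSO in culture medium.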

HEK293 [11] = experiment: Cytotoxicity in HEK293 cells assessed as cell viability at 50 uM after 72 hrs by MTT assay; type: cell-based; conditions: human, hek293, 72 h; method in brief: as §3
[12] = dose 3.0 µM, in the assay text read “at 3 uM” for “at 10 uM”

Sequence of ORAI1/STIM1 (Q96D31 whole entry): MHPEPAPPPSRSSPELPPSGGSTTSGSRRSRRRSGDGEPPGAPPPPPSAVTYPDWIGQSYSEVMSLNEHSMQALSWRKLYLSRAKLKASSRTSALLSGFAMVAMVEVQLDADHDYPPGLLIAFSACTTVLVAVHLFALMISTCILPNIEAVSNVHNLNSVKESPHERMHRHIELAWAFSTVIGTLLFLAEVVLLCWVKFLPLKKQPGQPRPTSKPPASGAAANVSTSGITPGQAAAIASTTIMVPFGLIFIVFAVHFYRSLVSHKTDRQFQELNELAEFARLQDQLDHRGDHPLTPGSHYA
Sequence of ORAI1/STIM1 (Q13586 whole entry): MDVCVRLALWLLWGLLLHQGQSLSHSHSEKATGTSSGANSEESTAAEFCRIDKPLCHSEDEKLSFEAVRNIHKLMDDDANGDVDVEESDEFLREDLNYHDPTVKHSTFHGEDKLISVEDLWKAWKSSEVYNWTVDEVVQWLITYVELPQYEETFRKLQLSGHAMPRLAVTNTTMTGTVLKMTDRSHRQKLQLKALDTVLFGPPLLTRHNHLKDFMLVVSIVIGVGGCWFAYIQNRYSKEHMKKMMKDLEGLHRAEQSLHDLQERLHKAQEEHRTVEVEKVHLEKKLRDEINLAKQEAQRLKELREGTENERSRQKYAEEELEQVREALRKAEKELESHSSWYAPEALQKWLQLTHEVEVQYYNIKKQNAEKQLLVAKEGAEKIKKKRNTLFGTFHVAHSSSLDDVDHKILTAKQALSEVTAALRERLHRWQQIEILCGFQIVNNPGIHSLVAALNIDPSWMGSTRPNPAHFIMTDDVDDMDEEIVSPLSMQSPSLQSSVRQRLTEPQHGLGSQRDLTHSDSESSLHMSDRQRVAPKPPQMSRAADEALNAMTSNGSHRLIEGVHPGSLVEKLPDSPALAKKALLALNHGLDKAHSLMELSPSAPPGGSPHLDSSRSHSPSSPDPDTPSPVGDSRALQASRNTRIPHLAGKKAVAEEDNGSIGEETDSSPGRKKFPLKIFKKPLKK
T1 sequence (Q13586 23-685 partner limits assumed): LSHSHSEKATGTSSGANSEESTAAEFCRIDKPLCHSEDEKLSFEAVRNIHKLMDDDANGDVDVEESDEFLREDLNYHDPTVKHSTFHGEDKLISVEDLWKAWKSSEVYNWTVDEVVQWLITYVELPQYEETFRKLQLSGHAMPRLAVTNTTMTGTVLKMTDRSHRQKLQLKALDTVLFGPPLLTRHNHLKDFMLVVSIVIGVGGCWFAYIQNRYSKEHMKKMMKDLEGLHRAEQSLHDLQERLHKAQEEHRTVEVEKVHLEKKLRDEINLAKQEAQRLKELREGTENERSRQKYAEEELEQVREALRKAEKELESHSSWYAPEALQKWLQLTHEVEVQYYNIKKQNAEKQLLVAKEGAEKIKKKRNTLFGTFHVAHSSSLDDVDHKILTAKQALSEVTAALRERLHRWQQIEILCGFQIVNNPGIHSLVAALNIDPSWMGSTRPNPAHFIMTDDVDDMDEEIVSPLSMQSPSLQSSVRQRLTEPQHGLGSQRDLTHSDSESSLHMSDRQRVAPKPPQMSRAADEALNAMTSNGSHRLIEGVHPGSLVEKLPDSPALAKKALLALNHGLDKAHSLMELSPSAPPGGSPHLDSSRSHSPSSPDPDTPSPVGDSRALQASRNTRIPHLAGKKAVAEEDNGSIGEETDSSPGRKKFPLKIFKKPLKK
T1 sequence (Q96D31 whole entry): as the sequence (Q96D31 whole entry) above

Structure (SMILES): COc1ccc(OC)c(-c2ccc(-c3cn(-c4ccncc4F)nn3)cc2)c1
- inhibition ([1]; dose 10.0 µM): 26.2%

Structure (SMILES): COc1cccc(-c2ccc(-c3cn(-c4cccc(C(=O)O)c4)nn3)cc2)c1OC
- inhibition ([1]; dose 10.0 µM): 93.3%
- pIC50 (ORAI1/STIM1): 6.11
- inhibition [2]: Active
- inhibition [3]: Active
- inhibition [4]: Active

Structure (SMILES): COc1cc(OC)cc(-c2ccc(-n3cc(-c4cccc(C(=O)[O-])c4)nn3)cc2)c1.[Na+]
- remaining at 1 h [5]: 92%
- solubility thermodynamic [6]: 18.7 µg/mL

Structure (SMILES): COc1ccc(F)c(-c2ccc(-n3cc(-c4cccc(C(=O)[O-])c4)nn3)cc2)c1.[Na+]
- remaining at 1 h [5]: 93%
- solubility thermodynamic [6]: 1170 µg/mL

Structure (SMILES): Cc1cccc(F)c1C(=O)Nc1cnc(-c2cc3c(cc2Cl)OC(F)(F)O3)cn1 [ZEGOCRACTIN]
- Activity (HEK293 [9]): Toxic
- Activity (HEK293 [11]): Toxic

Structure (SMILES): COc1ccc(OC)c(-c2ccc(-n3cc(-c4cccc(C(=O)O)c4)nn3)cc2)c1
- inhibition ([1]; dose 10.0 µM): 76.2%

Structure (SMILES): COc1ccc(OC)c(-c2ccc(-n3cc(-c4ccnc(C(=O)O)c4)nn3)cc2)c1
- inhibition ([1]; dose 10.0 µM): 79.9%

Structure (SMILES): COc1ccc(OC)c(-c2ccc(-c3cn(-c4ccncc4)nn3)cc2)c1
- inhibition ([1]; dose 10.0 µM): -1.7%

Structure (SMILES): C/C(O)=C(\C#N)C(=O)Nc1ccc(C(F)(F)F)cc1 [TERIFLUNOMIDE]
- Activity (HEK293 [11]): Non-Toxic

Structure (SMILES): COc1ccccc1-c1ccc(-c2cn(-c3cccc(C(=O)O)c3)nn2)cc1
- inhibition [1, 12]: 12%

Structure (SMILES): COc1ccc(F)c(-c2ccc(-c3cn(-c4cccc(C(=O)O)c4)nn3)cc2)c1
- inhibition ([1]; dose 10.0 µM): 88.9%
- Activity (HEK293 [10]): 92.3%
- pIC50 (ORAI1/STIM1): 6.06
- inhibition [2]: Active
- inhibition [3]: Active
- inhibition [4]: Active

Structure (SMILES): O=C(O)c1cccc(NC(=O)c2ccc(-c3ccc4c(c3)OCCO4)cc2)c1
- Activity (HEK293 [9]): Non-Toxic
- inhibition ([1]; dose 10.0 µM): 22.6%
- Activity (HEK293 [10]): 95.3%

Further lines, with some results ahead:

- inhibition ([1]; dose 10.0 µM): 77.5%
- inhibition [2]: Active
- inhibition [3]: Active
- inhibition [4]: Active
Structure (SMILES): O=C(O)c1cccc(-c2cn(-c3ccc(-c4ccc5c(c4)OCCO5)cc3)nn2)c1 [listing 1 of 2 here]

- inhibition [1, 12]: 96.5%
- inhibition [2]: Active
- inhibition [3]: Active
- inhibition [4]: Active
Structure (SMILES): COc1cccc(-c2ccc(-n3cc(-c4cccc(C(=O)O)c4)nn3)cc2)c1OC
- Activity (Mus musculus [7]): Active
- Activity (Mus musculus [8]): Active

- pIC50 (ORAI1/STIM1): 6.44
Structure (SMILES): COc1ccc(F)c(-c2ccc(-n3cc(-c4cccc(C(=O)O)c4)nn3)cc2)c1 [listing 1 of 2 here]
- Activity (HEK293 [9]): Non-Toxic
- Activity (HEK293 [10]): 91.1%
- Activity (HEK293 [11]): Non-Toxic

- inhibition ([1]; dose 10.0 µM): 74.7%
- inhibition [2]: Active
- inhibition [3]: Active
- inhibition [4]: Active
Structure (SMILES): COc1ccc(F)c(-c2ccc(-n3cc(-c4cccc(C(=O)O)c4)nn3)cc2)c1 [listing 2 of 2 here]

- inhibition [1, 12]: 23.6%
Structure (SMILES): CSc1cccc(-c2ccc(-n3cc(-c4cccc(C(=O)O)c4)nn3)cc2)c1

- inhibition ([1]; dose 10.0 µM): 0%
Structure (SMILES): CSc1cccc(-c2ccc(-c3cn(-c4cccc(C(=O)O)c4)nn3)cc2)c1

- pIC50 (ORAI1/STIM1): 5.92
Structure (SMILES): O=C(O)c1cccc(-c2cn(-c3ccc(-c4ccc5c(c4)OCCO5)cc3)nn2)c1 [listing 2 of 2 here]
- Activity (HEK293 [9]): Non-Toxic
- Activity (HEK293 [11]): Non-Toxic

- pIC50 (ORAI1/STIM1): 6.09
Structure (SMILES): COc1cccc(-c2ccc(-n3cc(-c4cccc(C(=O)O)c4)nn3)cc2)c1 [listing 1 of 2 here]
- Activity (HEK293 [9]): Non-Toxic
- Activity (HEK293 [11]): Non-Toxic

- inhibition [1, 12]: 85.1%
- inhibition [2]: Active
- inhibition [3]: Active
- inhibition [4]: Active
Structure (SMILES): COc1cccc(-c2ccc(-n3cc(-c4cccc(C(=O)O)c4)nn3)cc2)c1 [listing 2 of 2 here]

- inhibition ([1]; dose 10.0 µM): 25.8%
Structure (SMILES): COc1cccc(OC)c1-c1ccc(-n2cc(-c3cccc(C(=O)O)c3)nn2)cc1

- remaining at 1 h [5]: 91%
- solubility thermodynamic [6]: 856 µg/mL
Structure (SMILES): COc1cccc(-c2ccc(-n3cc(-c4cccc(C(=O)[O-])c4)nn3)cc2)c1.[Na+]

- inhibition [1, 12]: 54.3%
Structure (SMILES): COc1ccc(-c2ccc(-n3cc(-c4cccc(C(=O)O)c4)nn3)cc2)cc1OC

- inhibition [1, 12]: 0%
Structure (SMILES): O=C(O)c1cccc(-c2cn(-c3ccc(-c4cccc(O)c4)cc3)nn2)c1

- inhibition ([1]; dose 10.0 µM): 67.3%
Structure (SMILES): O=C(O)c1cccc(-c2cn(-c3ccc(-c4ccc5c(c4)OCO5)cc3)nn2)c1
